≈ marks a conversion by molar mass, not a printed value.
Key:
Type in all cases: functional
[1] = test system: Enterobacter cloacae; assay: In vitro antibacterial activity against Enterobacter cloacae ATCC 35030
Outline: (§1)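 Broth microdilution MIC in Mueller–Hinton broth supplemented with 50% human serum; inoculum 5 × 10⁵ cfu/mL. MG1655 tolC is an efflux pump mutant.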

[2] = test system: Escherichia coli; assay: In vitro antibacterial activity against Escherichia coli MG1655 tolC; outline: as §1
[3] = test system: Escherichia coli; assay: Inhibitory activity against protein synthesis of Escherichia coli S30 by cell-free transcription/translation coupled assay
Outline: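 Coupled transcription/translation in E. coli S30 extract with pGEMbgal DNA template; compounds preincubated with reaction mixture 10 min before template addition; after 1 h incubation ONPG added and β-galactosidase activity read at 420 nm.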

[4] = test system: Escherichia coli; assay: In vitro antibacterial activity against Escherichia coli ATCC 25922; outline: as §1
[5] = test system: Escherichia coli; assay: In vitro antibacterial activity against Escherichia coli MG1655; outline: as §1
[6] = test system: Klebsiella pneumoniae; assay: In vitro antibacterial activity against Klebsiella pneumoniae […]; outline: as §1
[7] = test system: Pseudomonas aeruginosa; assay: In vitro antibacterial activity against Pseudomonas aeruginosa PA013; outline: as §1
[8] = test system: Staphylococcus aureus; assay: In vitro antibacterial activity against Staphylococcus aureus ATCC 25293; outline: as §1
[9] = test system: Streptococcus pneumoniae; assay: In vitro antibacterial activity against Streptococcus pneumoniae VSPN1005; outline: as §1
[10] = test system: Mus musculus; assay: In vivo efficacy in Escherichia coli murine septicemia model
Outline: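 Mice infected ip with approximately 1 × 10⁵ cfu E. coli ATCC25922; compound given iv at 1 and 5 h post-infection; survival followed for 7 days; ED₅₀ calculated by non-linear regression.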

Structure (SMILES) | MIC [1] [µg/mL] | MIC [2] [µg/mL] | IC50 [3] [µM] | MIC [4] [µg/mL] | MIC [5] [µg/mL] | MIC [6] [µg/mL] | MIC [7] [µg/mL] | MIC [8] [µg/mL] | MIC [9] [µg/mL] | ED50 [10] [mg/kg]
CN(CP(=O)(O)O)NC(=O)C[C@H](N)C[C@@H](O)CN | > 256 | > 256 | > 80 | > 256 | > 256 | > 256 | > 256 | > 256 | > 256 | –
CCCNC[C@H](O)C[C@@H](N)CC(=O)NN(C)CC(=O)O | > 256 | > 256 | 20.3 | > 256 | > 256 | > 256 | > 256 | > 256 | > 256 | –
CN(CP(C)(=O)O)NC(=O)C[C@H](N)C[C@@H](O)CN | > 256 | > 256 | > 80 | > 256 | > 256 | > 256 | > 256 | > 256 | > 256 | –
CC(C)C[C@H](N)C(=O)NC[C@H](O)C[C@@H](N)CC(=O)NN(C)CC(=O)O | 16 (≈ 44.3 µM) | 8 (≈ 22.1 µM) | 3.5 | 16 (≈ 44.3 µM) | 16 (≈ 44.3 µM) | 32 (≈ 88.5 µM) | 64 (≈ 177 µM) | 256 (≈ 708 µM) | – | –
CN(CC(=O)O)NC(=O)C[C@H](N)C[C@@H](O)CN=C(N)N | > 256 | 128 (≈ 441 µM) | > 80 | > 256 | > 256 | > 256 | > 256 | > 256 | – | –
CN(CC(=O)O)NC(=O)C[C@H](N)CC(O)CN1CCOCC1 (some centres undefined) | > 256 | > 256 | > 80 | > 256 | > 256 | > 256 | > 256 | > 256 | > 256 | –
CCNC[C@H](O)C[C@@H](N)CC(=O)NN(C)CC(=O)O | 16 (≈ 57.9 µM) | 4 (≈ 14.5 µM) | 4.5 | 16 (≈ 57.9 µM) | 8 (≈ 29 µM) | 8 (≈ 29 µM) | 128 (≈ 463 µM) | > 256 | – | –
NC[C@H](O)C[C@@H](N)CC(=O)NOCC(=O)O | > 256 | > 256 | > 80 | > 256 | > 256 | > 256 | > 256 | > 256 | > 256 | –
CN(CC(=O)O)NC(=O)C[C@H](N)CC(O)CN1CCNCC1 (some centres undefined) | > 256 | > 256 | > 80 | > 256 | > 256 | > 256 | > 256 | > 256 | > 256 | –
CN(Cc1nn[nH]n1)NC(=O)C[C@H](N)C[C@@H](O)CN | > 256 | > 256 | > 80 | > 256 | > 256 | > 256 | > 256 | > 256 | > 256 | –
NC[C@H](O)C[C@@H](N)CC(=O)NN1CCC[C@H]1C(=O)O | > 256 | > 256 | > 80 | > 256 | > 256 | > 256 | > 256 | > 256 | > 256 | –
CC(ONC(=O)C[C@H](N)C[C@@H](O)CN)C(=O)O (some centres undefined) | > 256 | > 256 | > 80 | > 256 | > 256 | > 256 | > 256 | > 256 | > 256 | –
CN(CC(=O)O)NC(=O)C[C@H](N)C[C@H](O)CCN | > 256 | > 256 | > 80 | > 256 | > 256 | > 256 | > 256 | > 256 | > 256 | –
CN(CC(=O)O)NC(=O)C[C@H](N)C[C@@H](O)CNCc1ccccc1 | 64 (≈ 189 µM) | 16 (≈ 47.3 µM) | 0.8 | 64 (≈ 189 µM) | 32 (≈ 94.6 µM) | 32 (≈ 94.6 µM) | > 128 | > 128 | 128 (≈ 378 µM) | –
CN(CC(=O)O)NC(=O)C[C@H](N)C[C@H](O)CN | 128 (≈ 516 µM) | 32 (≈ 129 µM) | 23.4 | 128 (≈ 516 µM) | 128 (≈ 516 µM) | 64 (≈ 258 µM) | > 512 | 512 (≈ 2060 µM) | – | –
CN(CC(=O)O)NC(=O)C[C@H](N)CC(O)CN1CC[C@H](N)C1 (some centres undefined) | > 256 | > 256 | > 80 | > 256 | > 256 | > 256 | > 256 | > 256 | > 256 | –
CN(CC(=O)O)NC(=O)C[C@H](N)C[C@@H](O)CNC(N)=O | > 256 | > 256 | > 80 | > 256 | > 256 | > 256 | > 256 | > 256 | – | –
CN(CC(=O)O)NC(=O)C[C@H](N)C[C@@H](O)CCN | > 256 | > 256 | > 80 | > 256 | > 256 | > 256 | > 256 | > 256 | > 256 | –
CNC[C@H](O)C[C@@H](N)CC(=O)NN(C)CC(=O)O | 16 (≈ 61 µM) | 4 (≈ 15.2 µM) | 2.3 | 16 (≈ 61 µM) | 8 (≈ 30.5 µM) | 4 (≈ 15.2 µM) | 128 (≈ 488 µM) | 128 (≈ 488 µM) | 256 (≈ 976 µM) | 16.3
NC[C@H](O)C[C@@H](N)CC(=O)NN1CCC[C@@H]1C(=O)O | > 256 | > 256 | > 80 | > 256 | > 256 | > 256 | > 256 | > 256 | > 256 | –
CN(CC(=O)O)NC(=O)C[C@H](N)CC(O)CN1CC[C@@H](N)C1 (some centres undefined) | > 256 | > 256 | > 80 | > 256 | > 256 | > 256 | > 256 | > 256 | > 256 | –
CC(C)CCCNC[C@H](O)C[C@@H](N)CC(=O)NN(C)CC(=O)O | > 256 | > 256 | > 80 | > 256 | > 256 | > 256 | > 256 | > 256 | > 256 | –
CN(CC(=O)O)NC(=O)C[C@H](N)C[C@@H](O)CN [NEGAMYCIN] | 8 (≈ 32.2 µM) | 2 (≈ 8.06 µM) | 1 | 4 (≈ 16.1 µM) | 4 (≈ 16.1 µM) | 2 (≈ 8.06 µM) | 32 (≈ 129 µM) | 32 (≈ 129 µM) | 32 (≈ 129 µM) | 5.1
